The subject of assay [1] is MV4-11. Put plainly: Antiproliferative activity against human MV4-11 cells assessed as cell death at 10 uM after 48 hrs by CellTiter-Blue assay. The class given is functional, cell-based. The method, boiled down:
(§1)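 MV4-11 and PC-3 cells treated with 10 or 2 μM (or 0 μM) and sampled at 24 and 48 h. Viable cells measured by CellTiter-Blue resorufin fluorescence, read as in the EC50 assay, which is proportional to viable cell number. Representative of n = 2 experiments.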
(In general: The colour change of resazurin is a common sign of viable cells or microbes.)

Assay [2] concerns PC-3. Kind of assay: Induction of apoptosis in human PC3 cells assessed as increase in cleaved caspase-3 level at 1 to 2 uM after 24 hrs by Western blot method. The class given is functional, cell-based. The method, boiled down: (§2)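 MV4-11 (1,500,000/well) or PC-3 (300,000/well) grown 12 h, then treated 24 h at 1 and 2 μM, with 5 μM SAHA as reference. RIPA lysis, sonication and centrifugation, BCA normalization. NuPAGE 4–12% Bis-Tris gel in MES, transfer, primary antibodies 1/1000 overnight at 4 °C. Actin as loading control.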
A general note: In western blotting, separated proteins are transferred to a membrane and probed.

Assay [3] deals with MV4-11. Kind of assay: Antiproliferative activity against human MV4-11 cells assessed as cell death at 2 to 10 uM after 24 to 48 hrs by CellTiter-Blue assay. It counts as functional, cell-based. The method, boiled down:
as §1

The subject of assay [4] is MV4-11. Put plainly: Cell cycle arrest in human MV4-11 cells assessed as accumulation at subG1 phase after 24 hrs by propidium iodide staining based flow cytometry. The class given is functional. On the technique in general: Flow cytometry measures light scatter and fluorescence of single cells or particles in a stream.
The target in assay [5] is Histone deacetylase 4 (Homo sapiens, UniProt P56524). Kind of assay: Inhibition of recombinant human N-terminal GST-tagged/C-terminal His-tagged HDAC4 (627 to 1084 residues) expressed in baculovirus expression system using Boc-Lys(trifluoroacetyl)-AMC as substrate preincubated for 1 hr followed by substrate addition measured after 2 hrs by fluorescence assay. The method, boiled down:
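Recombinant HDAC incubated with serial compound dilutions at 30 °C for 1 h. Reaction run 2 h at 30 °C, stopped with developer containing trypsin and TSA. Fluorescence read after 30 min at 360/460 nm. Inhibition relative to control wells; IC50 from variable-slope fit.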

In assay [6] the test system is MV4-11. Put plainly: Induction of apoptosis in human MV4-11 cells assessed as increase in cleaved PARP level at 1 to 2 uM after 24 hrs by Western blot method. The class given is functional, cell-based. The method, boiled down:
as §2

Active and inactive are the calls of the source. No cut-off for these calls is given here.

Chain of Histone deacetylase 4 (P56524 whole entry, the tested form may be a part): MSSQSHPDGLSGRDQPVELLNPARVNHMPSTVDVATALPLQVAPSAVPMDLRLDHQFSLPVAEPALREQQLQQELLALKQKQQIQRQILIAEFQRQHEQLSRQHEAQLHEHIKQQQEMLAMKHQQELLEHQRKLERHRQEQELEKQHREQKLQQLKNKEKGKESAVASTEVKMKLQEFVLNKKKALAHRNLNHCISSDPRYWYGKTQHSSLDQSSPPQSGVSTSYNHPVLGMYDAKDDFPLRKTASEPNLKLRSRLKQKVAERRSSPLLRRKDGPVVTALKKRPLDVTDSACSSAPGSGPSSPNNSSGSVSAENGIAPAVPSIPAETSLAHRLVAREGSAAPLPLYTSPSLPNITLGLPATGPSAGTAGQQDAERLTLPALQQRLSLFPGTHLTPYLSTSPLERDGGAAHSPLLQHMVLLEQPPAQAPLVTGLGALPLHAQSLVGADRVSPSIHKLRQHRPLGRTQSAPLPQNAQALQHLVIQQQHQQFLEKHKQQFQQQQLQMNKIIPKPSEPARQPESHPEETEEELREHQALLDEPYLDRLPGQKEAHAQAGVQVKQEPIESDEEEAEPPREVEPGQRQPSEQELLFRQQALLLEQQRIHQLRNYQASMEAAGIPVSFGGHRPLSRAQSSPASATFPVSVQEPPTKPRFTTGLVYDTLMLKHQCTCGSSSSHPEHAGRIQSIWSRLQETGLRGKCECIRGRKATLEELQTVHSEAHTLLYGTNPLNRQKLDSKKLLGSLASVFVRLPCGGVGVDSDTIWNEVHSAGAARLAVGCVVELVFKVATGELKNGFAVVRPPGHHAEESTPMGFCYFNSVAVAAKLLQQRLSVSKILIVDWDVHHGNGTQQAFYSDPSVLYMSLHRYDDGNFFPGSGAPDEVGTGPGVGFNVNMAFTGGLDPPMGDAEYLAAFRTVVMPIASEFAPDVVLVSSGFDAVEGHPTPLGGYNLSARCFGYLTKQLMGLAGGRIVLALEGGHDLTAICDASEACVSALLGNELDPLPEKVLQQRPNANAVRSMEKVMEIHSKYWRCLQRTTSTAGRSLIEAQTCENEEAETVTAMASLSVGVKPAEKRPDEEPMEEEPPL

With `CCCNNC(=O)c1ccc(NC(=O)[C@H](Cc2c[nH]c3ccccc23)NC(=O)c2ccc(OC)cc2)cc1`, the outcome in assay [1], in assay [3] and in assay [6] was Active. For the same compound, in assay [2], the result was inactive. Besides, the Activity entry in assay [4] is “Dose-dependent effect”. In addition, the half-inhibitory concentration (IC50) (usually the concentration needed to halve the response being measured) in assay [5] is > 50 µM.

Source of the values: ChEMBL document CHEMBL4020839, “Class I HDAC Inhibitors Display Different Antitumor Mechanism in Leukemia and Prostatic Cancer Cells Depending on Their p53 Status” (J Med Chem, 2018).
